# Results taken from the RNAGym collection of RNA variant scans (doi:10.1038/s41586-018-0170-7).
# B1: tRNA (parent)
# chain: GUUCCGUUGGCGUAAUGGUAACGCGUCUCCCUCCUAAGGAGAAGACUGCGGGUUCGAGUCCCGUACGGAACG
# Variants of: B1
# Assay: yeast fitness, log relative to wild type (ln ratio); higher = fitter; tRNA-Arg(CCU), competitive growth, 37 C, 1 M NaCl
# Procedure, shortened: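 Two independent transformations put a combinatorial tRNA-Arg(CCU) variant library on a HIS3 centromeric plasmid into BY4742 lacking the chromosomal gene. Pools were grown in SC-HIS at 30 °C for 4 generations, then in SC-HIS 1M NaCl at 37 °C for ~6.5 generations (~26.5 h), with three outputs taken per input. Fitness compares a genotype's generations with the wild type's as a natural log ratio. Those generations are OD-scaled log2 output/input frequencies, inverse-variance weighted across replicates, from 125 bp paired-end Illumina counts.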
row,Variant,yeast fitness (ln)
1,G1A U2G A43C C46U A69G A70U,-0.132
2,G1A U2C G6U,-0.00557
3,G1A U2C G6U C27U C46U C66U A69G A70U,-0.222
4,G1A U2G A43C C66U A69G A70U C71U,-0.472
5,G1A U2G C27U A43C C46U A70U,-0.229
6,G1A U2G C27U A43C C46U A70G,-0.124
7,G1A U2C G6U C46U C66A A70U C71U,-0.0961
8,G1A U2C G6U C27U C46U C66U A70G,-0.203
9,G1A U2C G6U C27U C46U C66U A70U,-0.128
10,G1A U2G A43C C46U C66U A70G,-0.22
11,G1A U2G A43C C46U C66U A70U,-0.141
12,G1A U2C G6U A43C C66U A70G C71U,-0.335
13,G1A U2C G6U C66U A69G A70G C71U,-0.221
14,G1A U2C G6U C27U A43C C46U C66U A69G A70U,-0.472
15,G1A U2C G6U C27U A43C C46U C66U A69G A70G,-0.279
16,G1A U2C G6U A43C C46U C66U A70G C71U,-0.267
17,G1A U2G A43C C46U C66A C71U,-0.138
18,G1A U2G A43C C46U C66U C71U,-0.223
19,G1A U2C G6U C27U A43C C66U A69G A70U C71U,-0.42
20,G1A U2G C27U A43C C46U C66A A69G A70U C71U,-0.456
21,G1A U2G A43C C66U A70U,-0.185

row,Variant,yeast fitness (ln)
1,G1A U2G A43C C66U A70G,-0.214
2,G1A U2C G6A C27U C66U A70G C71U,-0.0371
3,G1A U2C G6U C27U A43C C46U C66A A69G A70G C71U,-0.0612
4,G1A U2G C27U A43C C46U A69G C71U,-0.239
5,G1A U2C G6U A43C C66A A70G C71U,-0.0204
6,G1A U2G C27U A43C C46U A69G A70U C71U,-0.399
7,G1A U2C G6U C27U C46U C66U A70U C71U,-0.284
8,G1A U2G A43C C46U C66A A69G C71U,-0.335
9,G1A U2G A43C C46U C66U A69G A70G,-0.254
10,G1A U2G A43C C46U C66U A69G A70U,-0.181
11,G1A U2C G6U C27U C66U A70G C71U,-0.496
12,G1A U2G C27U A43C C46U C66A A70G C71U,-0.224
13,G1A U2C G6U C66A A70U C71U,-0.16
14,G1A U2G A43C C46U,-0.042
15,G1A U2C G6U C27U A43C C46U C66U A70U C71U,-0.315
16,G1A U2G A43C C46U A69G C71U,-0.18
17,G1A U2C G6U C27U C46U A70G C71U,-0.203
18,G1A U2G A43C,-0.0767
19,G1A U2C G6U A43C C66U A69G A70G C71U,-0.344
20,G1A U2C G6U C27U A43C C46U A69G A70G C71U,-0.267
21,G1A U2C G6U A43C C46U C66A A70G C71U,-0.0283

row,Variant,yeast fitness (ln)
1,G1A U2C G6A C66U,-0.121
2,G1A U2C G6U A43C C46U A70U C71U,-0.144
3,G1A U2G C27U A43C A70U C71U,-0.167
4,G1A U2G C27U A43C C46U C66U A69G A70G C71U,-0.3
5,G1A U2C G6A C66U A70U C71U,-0.159
6,G1A U2G A43C C66U A69G A70G C71U,-0.457
7,G1A U2G A43C C46U C71U,-0.115
8,G1A U2C G6U A43C C66A A70G,-0.0507
9,G1A U2G A43C C46U C66U A70U C71U,-0.242
10,G1A U2C G6A C27U C66U A70U C71U,-0.261
11,G1A U2C G6A C27U C46U C71U,-0.157
12,G1A U2G A70U C71U,0.00659
13,G1A U2C G6U A43C,-0.116
14,G1A U2C G6U C46U A70G C71U,-0.00847
15,G1A U2C G6A C27U C46U A70G,-0.0476
16,G1A U2C G6A C27U C46U A70U,-0.0702
17,G1A U2C G6A C46U A69G A70G C71U,-0.0541
18,G1A U2C G6U C27U A43C C46U C66U A69G A70G C71U,-0.316
19,G1A U2C G6A C46U C66A A70U C71U,-0.102
20,G1A U2G A43C C46U C66U A69G C71U,-0.404
21,G1A U2C G6A C27U C46U C66U C71U,-0.348

row,Variant,yeast fitness (ln)
1,G1A U2C G6A C46U,0.00156
2,G1A U2G A43C C66A A70U C71U,-0.396
3,G1A U2C G6U C46U C66A A70G C71U,-0.0251
4,G1A U2C G6U C27U C46U A69G C71U,-0.166
5,G1A U2C G6U A43C A70G C71U,-0.198
6,G1A U2C G6U C46U C66A A69G A70G C71U,-0.0207
7,G1A U2G A69G A70G,-0.118
8,G1A U2G A69G A70U,-0.232
9,G1A U2C G6A C46U C66U A70U C71U,-0.0901
10,G1A U2G A43C C46U C66A A70G C71U,-0.187
11,G1A U2G A43C C66A C71U,-0.228
12,G1A U2G A43C C46U C66A A69G A70G C71U,-0.24
13,G1A U2C G6U C27U A43C A70U C71U,-0.294
14,G1A U2C G6U C27U C66U A69G A70U,-0.245
15,G1A U2C G6U C46U C66A C71U,-0.0738
16,G1A U2C G6A C66U A69G A70G,-0.0913
17,G1A U2C G6A C66U A69G A70U,-0.0166
18,G1A U2C G6U A43C C46U A69G A70G,-0.126
19,G1A U2G C27U A43C C46U C66U A70G C71U,-0.318
20,G1A U2G C27U A43C C46U C66A A70G,-0.178
21,G1A U2G C27U A43C C46U C66A A70U,-0.175
